In brackets after ≈: the same amount, converted by molar mass.
Columns and labels:
Format in all cases: functional
Klebsiella pneumoniae [1] = test: In vitro minimum inhibitory concentration against Klebsiella pneumoniae 8045 using brain-heart infusion agar
How it was run: (§1)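 Overnight cultures were grown in BHI broth at 36 °C. Twofold dilutions of a 2000 µg/mL stock were made in BHI agar, giving 200–0.005 µg/mL. Plates received about 10^4 organisms and were incubated for 18 h at 36 °C. MIC was the lowest concentration with no visible growth on the plate.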

Staphylococcus aureus [2] = test: In vitro minimum inhibitory concentration against Staphylococcus aureus ATCC 6538P using brain-heart infusion agar; how it was run: as §1
Klebsiella aerogenes = test: In vitro minimum inhibitory concentration against Enterobacter aerogenes ATCC 13048 using brain-heart infusion agar; how it was run: as §1
Acinetobacter = test: In vitro minimum inhibitory concentration against Acinetobacter CMX 669 using brain-heart infusion agar; how it was run: as §1
Pseudomonas aeruginosa [3] = test: In vitro minimum inhibitory concentration against Pseudomonas aeruginosa K799 / WT using brain-heart infusion agar; how it was run: as §1
Streptococcus agalactiae = test: In vitro minimum inhibitory concentration against Streptococcus agalactiae CMX 508 using brain-heart infusion agar; how it was run: as §1
Enterococcus faecium = test: In vitro minimum inhibitory concentration against Enterococcus faecium ATCC 8043 using brain-heart infusion agar; how it was run: as §1
Escherichia coli = test: In vitro minimum inhibitory concentration against Escherichia coli Juhl using brain-heart infusion agar; how it was run: as §1
Staphylococcus aureus [4] = test: In vitro minimum inhibitory concentration against Staphylococcus aureus A 5177 using brain-heart infusion agar; how it was run: as §1
Pseudomonas aeruginosa [5] = test: In vitro minimum inhibitory concentration against Pseudomonas aeruginosa A5007 using brain-heart infusion agar; how it was run: as §1
Streptococcus pyogenes = test: In vitro minimum inhibitory concentration against Streptococcus pyogenes 930 using brain-heart infusion agar; how it was run: as §1
Staphylococcus aureus [6] = test: In vitro minimum inhibitory concentration against Staphylococcus aureus CMX 553 using brain-heart infusion agar; how it was run: as §1
Streptococcus equinus = test: In vitro minimum inhibitory concentration against Streptococcus bovis A5169 using brain-heart infusion agar; how it was run: as §1
[7] = tested on: Staphylococcus epidermidis; test: In vitro minimum inhibitory concentration against Staphylococcus epidermidis 3159 using brain-heart infusion agar; how it was run: as §1
Staphylococcus aureus [8] = test: In vitro minimum inhibitory concentration against Staphylococcus aureus NCTC 10649 using brain-heart infusion agar; how it was run: as §1
Staphylococcus aureus [9] = test: In vivo antibacterial activity against Staphylococcus aureus NCTC 10649 infected mouse by subcutaneous administration; details: sc
How it was run: (§2)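 Compound was given in water or in dilute NaOH diluted with water, orally or subcutaneously. The dose was split equally between 1 and 5 h post-infection. Groups were 10 mice at ≥3 dose levels. ED50 was calculated from day-6 cumulative mortality by the trimmed Logit method.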

Staphylococcus aureus [10] = test: In vivo antibacterial activity against Staphylococcus aureus NCTC 10649 infected mouse by oral administration; how it was run: as §2
Klebsiella pneumoniae [11] = test: In vitro minimum inhibitory concentration brain-heart infusion agar; how it was run: as §1
Pseudomonas aeruginosa [12] = test: Not Plasmodium species

| Compound | MIC (Klebsiella pneumoniae [1]) | MIC (Staphylococcus aureus [2]) | MIC (Klebsiella aerogenes) | MIC (Acinetobacter) | MIC (Pseudomonas aeruginosa [3]) | MIC (Streptococcus agalactiae) | MIC (Enterococcus faecium) | MIC (Escherichia coli) | MIC (Staphylococcus aureus [4]) | MIC (Pseudomonas aeruginosa [5]) | MIC (Streptococcus pyogenes) | MIC (Staphylococcus aureus [6]) | MIC (Streptococcus equinus) | MIC [7] | MIC (Staphylococcus aureus [8]) | ED50 (Staphylococcus aureus [9]) | ED50 (Staphylococcus aureus [10]) | MIC (Klebsiella pneumoniae [11]) | MIC (Pseudomonas aeruginosa [12]) |
| --- | --- | --- | --- | --- | --- | --- | --- | --- | --- | --- | --- | --- | --- | --- | --- | --- | --- | --- | --- |
| NC1CCN(c2nc3c(cc2F)c(=O)c(C(=O)O)cn3C2CC2)C1 (stereo not given) | 0.01 µg/mL (≈ 0.0301 µM) | 0.1 µg/mL (≈ 0.301 µM) | 0.02 µg/mL (≈ 0.0602 µM) | 0.1 µg/mL (≈ 0.301 µM) | 0.1 µg/mL (≈ 0.301 µM) | 0.39 µg/mL (≈ 1.17 µM) | 0.39 µg/mL (≈ 1.17 µM) | 0.01 µg/mL (≈ 0.0301 µM) | 0.2 µg/mL (≈ 0.602 µM) | 0.1 µg/mL (≈ 0.301 µM) | 0.39 µg/mL (≈ 1.17 µM) | 0.1 µg/mL (≈ 0.301 µM) | 0.78 µg/mL (≈ 2.35 µM) | 0.1 µg/mL (≈ 0.301 µM) |  |  |  |  |  |
| O=C1CCN(c2cc3c(cc2F)c(=O)c(C(=O)O)cn3C2CC2)C1 | 6.2 µg/mL (≈ 18.8 µM) | 1.56 µg/mL (≈ 4.72 µM) | 12.5 µg/mL (≈ 37.8 µM) | 50 µg/mL (≈ 151 µM) | > 100 µg/mL | 100 µg/mL (≈ 303 µM) | > 100 µg/mL | 6.2 µg/mL (≈ 18.8 µM) | 3.1 µg/mL (≈ 9.38 µM) | > 100 µg/mL | > 100 µg/mL | 3.1 µg/mL (≈ 9.38 µM) | > 100 µg/mL | 3.1 µg/mL (≈ 9.38 µM) | 1.56 µg/mL (≈ 4.72 µM) |  |  |  |  |
| O=C1CCN(c2nc3c(cc2F)c(=O)c(C(=O)O)cn3-c2ccc(F)cc2F)CC1 | 0.39 µg/mL (≈ 0.934 µM) | 0.05 µg/mL (≈ 0.12 µM) | 3.1 µg/mL (≈ 7.43 µM) | 1.56 µg/mL (≈ 3.74 µM) | 3.1 µg/mL (≈ 7.43 µM) | 1.56 µg/mL (≈ 3.74 µM) | 1.56 µg/mL (≈ 3.74 µM) | 0.39 µg/mL (≈ 0.934 µM) | 0.1 µg/mL (≈ 0.24 µM) | 12.5 µg/mL (≈ 30 µM) | 1.56 µg/mL (≈ 3.74 µM) | 0.1 µg/mL (≈ 0.24 µM) | 3.1 µg/mL (≈ 7.43 µM) | 0.2 µg/mL (≈ 0.479 µM) | 0.1 µg/mL (≈ 0.24 µM) |  |  |  |  |
| O=C(O)c1cn(-c2ccc(F)cc2F)c2nc(N3CCC(=NO)CC3)c(F)cc2c1=O | 0.78 µg/mL (≈ 1.8 µM) | 0.05 µg/mL (≈ 0.116 µM) | 3.1 µg/mL (≈ 7.17 µM) | 3.1 µg/mL (≈ 7.17 µM) | 6.2 µg/mL (≈ 14.3 µM) | 0.78 µg/mL (≈ 1.8 µM) | 1.56 µg/mL (≈ 3.61 µM) | 0.78 µg/mL (≈ 1.8 µM) | 0.1 µg/mL (≈ 0.231 µM) | 12.5 µg/mL (≈ 28.9 µM) | 1.56 µg/mL (≈ 3.61 µM) | 0.2 µg/mL (≈ 0.463 µM) | 3.1 µg/mL (≈ 7.17 µM) | 0.2 µg/mL (≈ 0.463 µM) | 0.1 µg/mL (≈ 0.231 µM) | > 2 mg/kg | > 8 mg/kg |  |  |
| O=C(O)c1cn(C2CC2)c2c(F)c(N3CC/C(=N\O)C3)c(F)cc2c1=O | 0.05 µg/mL (≈ 0.138 µM) | < 0.005 µg/mL | 0.39 µg/mL (≈ 1.07 µM) | 0.2 µg/mL (≈ 0.55 µM) | 0.78 µg/mL (≈ 2.15 µM) | 0.1 µg/mL (≈ 0.275 µM) | 0.1 µg/mL (≈ 0.275 µM) | 0.02 µg/mL (≈ 0.055 µM) | 0.01 µg/mL (≈ 0.0275 µM) | 0.78 µg/mL (≈ 2.15 µM) | 0.1 µg/mL (≈ 0.275 µM) | 0.02 µg/mL (≈ 0.055 µM) | 0.2 µg/mL (≈ 0.55 µM) | 0.02 µg/mL (≈ 0.055 µM) | 0.01 µg/mL (≈ 0.0275 µM) | 1.5 mg/kg | 3 mg/kg |  |  |
| O=C1CCN(c2c(F)cc3c(=O)c(C(=O)O)cn(C4CC4)c3c2F)C1 | 0.39 µg/mL (≈ 1.12 µM) | 0.78 µg/mL (≈ 2.24 µM) | 1.56 µg/mL (≈ 4.48 µM) | 3.1 µg/mL (≈ 8.9 µM) | 50 µg/mL (≈ 144 µM) | 12.5 µg/mL (≈ 35.9 µM) | 6.2 µg/mL (≈ 17.8 µM) | 0.39 µg/mL (≈ 1.12 µM) | 0.78 µg/mL (≈ 2.24 µM) | 50 µg/mL (≈ 144 µM) | 25 µg/mL (≈ 71.8 µM) | 0.39 µg/mL (≈ 1.12 µM) | 50 µg/mL (≈ 144 µM) | 1.56 µg/mL (≈ 4.48 µM) | 0.39 µg/mL (≈ 1.12 µM) |  |  |  |  |
| O=C(O)c1cn(C2CC2)c2nc(N3CC/C(=N\O)C3)c(F)cc2c1=O |  | 0.02 µg/mL (≈ 0.0578 µM) | 0.2 µg/mL (≈ 0.578 µM) | 0.2 µg/mL (≈ 0.578 µM) |  | 0.2 µg/mL (≈ 0.578 µM) | 0.39 µg/mL (≈ 1.13 µM) | 0.02 µg/mL (≈ 0.0578 µM) | 0.05 µg/mL (≈ 0.144 µM) | > 100 µg/mL | 0.39 µg/mL (≈ 1.13 µM) | 0.05 µg/mL (≈ 0.144 µM) | 0.78 µg/mL (≈ 2.25 µM) | 0.05 µg/mL (≈ 0.144 µM) | 0.05 µg/mL (≈ 0.144 µM) |  |  | 0.05 µg/mL (≈ 0.144 µM) | 0.78 µg/mL (≈ 2.25 µM) |
| O=C(O)c1cn(C2CC2)c2c(F)c(N3CCC(=NO)CC3)c(F)cc2c1=O | 0.1 µg/mL (≈ 0.265 µM) | 0.01 µg/mL (≈ 0.0265 µM) | 0.39 µg/mL (≈ 1.03 µM) | 0.39 µg/mL (≈ 1.03 µM) | 1.56 µg/mL (≈ 4.13 µM) | 0.2 µg/mL (≈ 0.53 µM) | 0.2 µg/mL (≈ 0.53 µM) | 0.2 µg/mL (≈ 0.53 µM) | 0.02 µg/mL (≈ 0.053 µM) | 3.1 µg/mL (≈ 8.22 µM) | 0.1 µg/mL (≈ 0.265 µM) | 0.05 µg/mL (≈ 0.133 µM) | 0.39 µg/mL (≈ 1.03 µM) | 0.02 µg/mL (≈ 0.053 µM) | 0.02 µg/mL (≈ 0.053 µM) | 6.7 mg/kg | 3 mg/kg |  |  |
| O=C1CCN(c2cc3c(cc2F)c(=O)c(C(=O)O)cn3-c2ccc(F)cc2F)C1 | 6.2 µg/mL (≈ 15.4 µM) | 0.39 µg/mL (≈ 0.969 µM) | 12.5 µg/mL (≈ 31.1 µM) | 12.5 µg/mL (≈ 31.1 µM) | 50 µg/mL (≈ 124 µM) | 12.5 µg/mL (≈ 31.1 µM) | 25 µg/mL (≈ 62.1 µM) | 12.5 µg/mL (≈ 31.1 µM) | 1.56 µg/mL (≈ 3.88 µM) | > 100 µg/mL | 25 µg/mL (≈ 62.1 µM) | 1.56 µg/mL (≈ 3.88 µM) | > 100 µg/mL | 1.56 µg/mL (≈ 3.88 µM) | 0.39 µg/mL (≈ 0.969 µM) |  |  |  |  |

From ChEMBL document CHEMBL1125434, “Preparation and in vitro and in vivo evaluation of quinolones with selective activity against gram-positive organisms” (1992)
